Data on 19 molecules can be found in ChEMBL document CHEMBL4813918, “From off-to on-target: New BRAF-inhibitor-template-derived compounds selectively targeting mitogen activated protein kinase kinase 4 (MKK4)” (Eur J Med Chem, 2021).

Assay [1] addresses Mitogen-activated protein kinase kinase kinase 20 (Homo sapiens) (UniProt Q9NYL2). Briefly: Binding affinity to wild type partial length human ZAK (M1 to L331) expressed in bacterial expression system assessed as residual activity at 100 nM measured by Kinomescan assay.
The target in assay [2] is T1, Dual specificity mitogen-activated protein kinase kinase 4 (Mus musculus, UniProt P47809).
T1 sequence (P47809 whole entry): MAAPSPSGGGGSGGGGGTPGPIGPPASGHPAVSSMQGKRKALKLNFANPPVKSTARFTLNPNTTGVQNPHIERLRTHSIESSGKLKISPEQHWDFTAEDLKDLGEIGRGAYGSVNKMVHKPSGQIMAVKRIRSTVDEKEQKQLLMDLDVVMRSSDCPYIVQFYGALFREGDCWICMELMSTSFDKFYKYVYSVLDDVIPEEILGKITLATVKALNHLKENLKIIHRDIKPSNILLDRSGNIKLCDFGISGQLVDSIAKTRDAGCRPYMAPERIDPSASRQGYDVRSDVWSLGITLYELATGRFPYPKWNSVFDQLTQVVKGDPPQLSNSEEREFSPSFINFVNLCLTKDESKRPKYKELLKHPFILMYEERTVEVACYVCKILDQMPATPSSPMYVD
Briefly: Binding affinity to GST tagged mouse MKK4 expressed in Escherichia coli expression system measured by Kinomescan assay. The method, boiled down:
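Competition binding: compound competes with an immobilized multikinase inhibitor for the site on DNA-tagged MKK4. Bound kinase is quantified by qPCR. Kd values are determined in duplicate.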

In assay [3] the target is Mitogen-activated protein kinase kinase kinase kinase 5 (Homo sapiens) (UniProt Q9Y4K4). Briefly: Binding affinity to wild type partial length human MAP4K5 (M1 to P297) expressed in Bacterial expression system assessed as residual activity at 100 nM measured by Kinomescan assay relative to control.
Assay [4] addresses T2, Dual specificity mitogen-activated protein kinase kinase 7 (Homo sapiens) (UniProt O14733).
T2 sequence (whole entry): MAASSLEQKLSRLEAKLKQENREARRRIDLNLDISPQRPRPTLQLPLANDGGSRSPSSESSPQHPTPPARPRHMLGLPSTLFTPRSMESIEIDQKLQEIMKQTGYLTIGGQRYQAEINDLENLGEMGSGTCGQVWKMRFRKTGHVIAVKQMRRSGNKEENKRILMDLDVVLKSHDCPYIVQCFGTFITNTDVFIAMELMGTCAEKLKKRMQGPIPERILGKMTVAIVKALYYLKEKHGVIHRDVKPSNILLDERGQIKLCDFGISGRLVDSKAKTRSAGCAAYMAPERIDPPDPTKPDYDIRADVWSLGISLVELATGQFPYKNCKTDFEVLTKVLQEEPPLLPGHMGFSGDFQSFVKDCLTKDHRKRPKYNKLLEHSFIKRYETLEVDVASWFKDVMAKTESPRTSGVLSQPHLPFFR
The assay is described as follows: Binding affinity to wild type full length human MKK7 (M1 to R419 residues) expressed in mammalian expression system assessed as residual activity at 100 nM measured by Kinomescan assay.

Structures are written as SMILES.

Chain of Mitogen-activated protein kinase kinase kinase 20 (Homo sapiens) (Q9NYL2 2-800 limits assumed): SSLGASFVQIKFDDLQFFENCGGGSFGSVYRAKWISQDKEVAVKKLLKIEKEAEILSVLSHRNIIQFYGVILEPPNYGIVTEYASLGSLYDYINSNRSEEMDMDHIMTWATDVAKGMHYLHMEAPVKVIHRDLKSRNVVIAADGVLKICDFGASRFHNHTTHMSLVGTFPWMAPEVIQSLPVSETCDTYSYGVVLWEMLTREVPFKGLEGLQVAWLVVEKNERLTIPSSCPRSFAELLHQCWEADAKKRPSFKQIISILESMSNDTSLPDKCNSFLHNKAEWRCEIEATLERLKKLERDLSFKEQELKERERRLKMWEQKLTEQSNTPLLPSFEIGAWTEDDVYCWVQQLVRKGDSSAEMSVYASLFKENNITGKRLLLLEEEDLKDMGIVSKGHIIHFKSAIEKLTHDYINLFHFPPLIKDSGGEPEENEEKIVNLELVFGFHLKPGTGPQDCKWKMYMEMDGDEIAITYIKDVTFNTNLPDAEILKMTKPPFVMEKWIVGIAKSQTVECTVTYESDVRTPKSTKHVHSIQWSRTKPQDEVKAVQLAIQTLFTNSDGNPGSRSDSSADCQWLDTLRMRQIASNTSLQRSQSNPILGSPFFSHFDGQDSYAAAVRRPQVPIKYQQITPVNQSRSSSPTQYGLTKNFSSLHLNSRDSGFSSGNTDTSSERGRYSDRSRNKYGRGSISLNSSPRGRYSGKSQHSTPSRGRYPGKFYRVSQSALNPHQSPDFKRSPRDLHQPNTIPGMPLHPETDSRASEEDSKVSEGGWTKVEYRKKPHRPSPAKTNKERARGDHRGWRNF
Chain of Mitogen-activated protein kinase kinase kinase kinase 5 (Homo sapiens) (Q9Y4K4 whole entry, looked up): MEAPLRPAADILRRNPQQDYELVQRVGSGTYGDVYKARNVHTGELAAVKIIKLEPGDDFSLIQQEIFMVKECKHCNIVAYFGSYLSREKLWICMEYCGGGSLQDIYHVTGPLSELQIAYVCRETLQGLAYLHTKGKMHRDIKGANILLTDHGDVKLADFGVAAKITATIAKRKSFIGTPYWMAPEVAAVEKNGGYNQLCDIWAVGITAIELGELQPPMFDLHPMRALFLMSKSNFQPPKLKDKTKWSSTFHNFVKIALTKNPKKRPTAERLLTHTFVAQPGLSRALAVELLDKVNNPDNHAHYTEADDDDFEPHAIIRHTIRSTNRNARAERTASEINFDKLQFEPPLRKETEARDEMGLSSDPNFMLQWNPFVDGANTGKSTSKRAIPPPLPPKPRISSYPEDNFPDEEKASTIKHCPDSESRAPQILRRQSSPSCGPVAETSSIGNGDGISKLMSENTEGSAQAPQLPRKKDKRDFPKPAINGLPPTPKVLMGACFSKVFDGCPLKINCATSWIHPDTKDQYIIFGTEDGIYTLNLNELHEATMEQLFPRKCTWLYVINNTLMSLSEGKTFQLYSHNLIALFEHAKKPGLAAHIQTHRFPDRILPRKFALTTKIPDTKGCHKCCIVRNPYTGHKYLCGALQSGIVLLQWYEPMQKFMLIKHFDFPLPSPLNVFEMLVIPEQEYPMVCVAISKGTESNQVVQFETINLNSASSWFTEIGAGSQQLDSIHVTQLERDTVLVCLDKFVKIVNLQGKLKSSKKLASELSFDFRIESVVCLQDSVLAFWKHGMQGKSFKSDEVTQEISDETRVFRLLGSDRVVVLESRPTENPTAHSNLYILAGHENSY

As for `O=C(c1cccc(NS(=O)(=O)Cc2ccccc2)c1F)c1c[nH]c2ncc(-c3cnc(C4CC4)nc3)cc12`, the results for the Activity in assay [1], in assay [3] and in assay [4] were 80%, 82% and 86%, respectively. Besides, the affinity in assay [2], expressed as Kd, was 1.1 nM.

For `CCCS(=O)(=O)Nc1ccc(F)c(C(=O)c2c[nH]c3ncc(-c4ccc(Cl)cc4)cc23)c1F` [VEMURAFENIB], the values for the Activity in assay [1], in assay [3] and in assay [4] were 5.3%, 48% and 100%, respectively. For the same molecule, the Kd (as a rule, the constant that tells how readily two partners part at equilibrium) in assay [2] worked out at 8.2 nM.

In the case of `CCCS(=O)(=O)Nc1cccc(C(=O)c2c[nH]c3ncc(-c4ccc(Cl)cc4)cc23)c1Cl`, the Activity in assay [1] is 68%; in assay [3], 79%; in assay [4] it was 100%.

For `CCCS(=O)(=O)Nc1ccc(F)c(C(=O)c2c[nH]c3ncc(-c4ccccc4OC)cc23)c1F`, the Activity in assay [1] was 16%; in assay [3], 43%; in assay [4] it was 100%.

With `O=C(c1c(F)ccc(NS(=O)(=O)CCc2ccccc2)c1F)c1c[nH]c2ncc(-c3ccc(Cl)cc3)cc12`, the figures for the Activity in assay [1], in assay [3] and in assay [4] were 53%, 100% and 97%, respectively.

Regarding `CCCS(=O)(=O)Nc1ccc(F)c(C(=O)c2c[nH]c3ncc(-c4ccccc4C)cc23)c1F`, the Activity in assay [1] was 6.9%; in assay [3] it was 67%; in assay [4], 100%.

Take `O=C(c1c(F)ccc(NS(=O)(=O)CCCF)c1F)c1c[nH]c2ncc(-c3ccc(Cl)cc3)cc12`: the figures for the Activity in assay [1], in assay [3] and in assay [4] were 1.4%, 80% and 100%, respectively.

For the molecule `CCCS(=O)(=O)Nc1ccc(F)c(C(=O)c2c[nH]c3ncc(-c4ccccc4)cc23)c1F`, the Activity was 0.5% in assay [1], 29% in assay [3] and 100% in assay [4].

In the case of `CCCS(=O)(=O)Nc1ccc(F)c(C(=O)c2c[nH]c3ncc(-c4ccc(C)cc4)cc23)c1F`, the Activity came out at 0.85% in assay [1], 28% in assay [3] and 89% in assay [4].

In the case of `CCCS(=O)(=O)Nc1ccc(F)c(C(=O)c2c[nH]c3ncc(-c4ccc(OC)c(OC)c4)cc23)c1F`, the Activity in assay [1] was determined as 18%; in assay [3] it was 14%; in assay [4] it was 84%.

Take `O=C(c1cccc(NS(=O)(=O)Cc2ccccc2)c1F)c1c[nH]c2ncc(-c3cccnc3)cc12`: the Activity in assay [1] came to 1.7%; in assay [3] it was 20%; in assay [4] it was 85%.

Take `O=C(c1c(F)ccc(NS(=O)(=O)CCC(F)(F)F)c1F)c1c[nH]c2ncc(-c3ccc(Cl)cc3)cc12`: the Activity in assay [1] was 3.5%; in assay [3], 54%; in assay [4] it was 100%.

Regarding `COc1ccc(-c2cnc3[nH]cc(C(=O)c4cccc(NS(=O)(=O)Cc5ccccc5)c4F)c3c2)c(Cl)c1`, the Activity worked out at 87% in assay [1], 79% in assay [3] and 100% in assay [4].

Regarding `O=C(c1cccc(NS(=O)(=O)Cc2ccccc2)c1F)c1c[nH]c2ncc(-c3cc4c(cc3Cl)OCCO4)cc12`, the figures for the Activity in assay [1], in assay [3] and in assay [4] were 94%, 98% and 100%, respectively. Also, in assay [2], binding was put at a Kd of 3.5 nM.

`Cc1cc(F)ccc1-c1cnc2[nH]cc(C(=O)c3cccc(NS(=O)(=O)Cc4ccccc4)c3F)c2c1`: the Activity in assay [1] amounted to 90%; in assay [3], 97%; in assay [4], 98%.

As for `CCCS(=O)(=O)Nc1ccc(F)c(C(=O)c2c[nH]c3ncc(-c4cnc(OC)nc4)cc23)c1F`, the Activity in assay [1] was found to be 8.9%; in assay [3] it was 86%; in assay [4], 84%.

For `CCCS(=O)(=O)Nc1ccc(F)c(C(=O)c2c[nH]c3ncc(-c4ccc(F)cc4C)cc23)c1F`, the Activity was found to be 14% in assay [1], 100% in assay [3] and 100% in assay [4].

As to `CCCCCS(=O)(=O)Nc1ccc(F)c(C(=O)c2c[nH]c3ncc(-c4ccc(Cl)cc4)cc23)c1F`, the Activity in assay [1] was 55%; in assay [3], 98%; in assay [4], 89%.

With `COc1ncc(-c2cnc3[nH]cc(C(=O)c4cccc(NS(=O)(=O)Cc5ccccc5)c4F)c3c2)cn1`, the Activity was 38% in assay [1], 86% in assay [3] and 70% in assay [4]. In assay [2], the affinity, expressed as Kd, was 0.85 nM.
